Experimental data: article PMC6133219 (Anti-Cancer Drugs, 2018)

Experiments:
[1] = test system: GCRC-1945 PDX; assay: Orthotopic TNBC PDX GCRC-1945 model in NSG mice; type: in vivo, mouse; conditions: for median survival: GCRC-1945 at MED (DZ-2384 1.25 mg/kg, paclitaxel 10 mg/kg), vehicle 36 days
Summary of the method: (§1)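 PDX tumor fragments (1–1.5 mm3) were implanted into the left fat pad of female NSG mice (6–8 weeks), passaged ≤8 times. Mice were randomized at 100–250 mm3 and treated iv once weekly for 4 weeks, with doses set as fractions of each agent's MTD. Caliper volume was calculated as 4/3π[(a/2)×(b/2)^2]. Kaplan–Meier log-rank and Student's t-test were used.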

[2] = test system: RenCa tumors; assay: RenCa syngeneic renal carcinoma model in Balb/c mice; type: in vivo, mouse; conditions: within the first 18 days of treatment
Summary of the method: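 Balb/c mice (6–8 weeks) were injected with 2.5×10^5 RenCa cells in the left lower flank, then randomized at 100–150 mm3 (n=7/group). On day 1 they got a single iv dose of test compound (14 mg/kg) or cremophor EL:ethanol:saline vehicle. From 4 days later, they received biweekly ip anti-CTLA-4 (9H10) or rat IgG2a isotype (2A3) at 10 mg/kg for 2 weeks. Individual tumor volumes were measured 2–3 times weekly.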

[3] = test system: MDA-MB-231-BrM2; assay: Brain metastatic tumor model, intracranial MDA-MB-231-BrM2 in NSG mice; type: in vivo, mouse; conditions: for body weight loss: MDA-MB-231-BrM2 brain model, DZ-2384 10 mg/kg, paclitaxel 40 mg/kg
Summary of the method: (§2)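 Cells were implanted intracranially into the right frontal lobe of female NSG mice (6–8 weeks): MDA-MB-231-BrM2 at 7.5×10^4 cells, or luciferase-expressing GCRC-1945 at 1×10^5 cells. Mice were randomized by bioluminescent tumor burden, then dosed iv biweekly for 2 weeks in cremophor EL:ethanol:saline (5:5:90). Imaging was weekly (D-luciferin 150 mg/kg ip, 10 min prior; photon flux). Survival was analysed by Kaplan–Meier log-rank and weights tracked.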

[4] = test system: GCRC-2076 PDX; assay: Orthotopic TNBC PDX GCRC-2076; type: in vivo, mouse; conditions: for median survival: GCRC-2076 at 0.5x MTD, vehicle 30 days
Summary of the method: as §1

[5] = test system: GCRC-1945; assay: Brain metastatic tumor model, intracranial GCRC-1945 in NSG mice; type: in vivo, mouse; conditions: for body weight loss: GCRC-1945 brain model, DZ-2384 10 mg/kg, paclitaxel 40 mg/kg
Summary of the method: as §2

[6] = type: in vivo, mouse
Summary of the method: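 Female NSG mice bearing MDA-MB-231-BrM2 mammary fat pad tumors received a single iv bolus of 10 or 40 mg/kg, depending on compound, in cremophor:ethanol:saline (5:5:90); n=4 per time point. Sampling was at 0–24 h. Plasma was taken, then mice were perfused with 20 ml saline via the left ventricle before brain, heart, lung and tumor harvest. Homogenates were measured by LC–MS/MS; tissue/plasma AUC0–∞ ratios were calculated.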

[7] = Maximum tolerated dose in nontumor bearing NSG mice; type: in vivo, mouse
Summary of the method: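 Each compound was given to four mice of the relevant strain as four biweekly iv injections. General condition was checked at least three times weekly. Endpoints were >20% weight loss for more than three consecutive days, death, or severe distress. Weights, clinical signs and survival were recorded until 1 week after the last dose.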

[8] = cited from earlier work
[9] = test system: MDA-MB-231-LM2 lung metastases; assay: MDA-MB-231-LM2 lung metastases model in SCID-beige mice; type: in vivo, mouse; conditions: for antitumor effect: MDA-MB-231-LM2, DZ-2384 0.5, 1.5, 4.5 mg/kg, docetaxel 2, 4 mg/kg
Summary of the method: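 Female SCID-beige mice (6–8 weeks) received 2.5×10^5 MDA-MB-231-LM2 cells via lateral tail vein. About 2 weeks later, mice with confirmed lung metastases were randomized by bioluminescent burden. They then got four biweekly iv injections in cremophor EL:ethanol:saline (5:5:90). Weekly imaging used D-luciferin 150 mg/kg ip. Survival was analysed by Kaplan–Meier log-rank; body weight was measured 2–3 times weekly.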

[10] = patients receiving docetaxel 100 mg/m^2 for TNBC; cited from earlier work

Question: Which antitumor efficacy ([1]; GCRC-1945, 0.125x and 0.25x MTD) does the source give for `CC(C)[C@H](O)C(=O)N[C@H]1Cc2ccc3c(c2)[C@]2(C4=C(c5nc(CO)co5)N=C(O4)[C@H](C(C)(C)C)NC1=O)c1cc(F)ccc1N[C@@H]2O3` [DZ-2384] here?
Answer: more effective than paclitaxel

Question: What about the antitumor efficacy ([1]; GCRC-1945, 0.5x MTD) of the same molecule?
Answer: equally effective

Question: And the median survival [1]?
Answer: 71 days

Question: What about the “effect on tumor volume relative to vehicle control” value [2] of the same molecule?
Answer: modest effects on tumor volume

Question: And the body weight loss [3]?
Answer: less than 10%

Question: What about the “efficacy (tumor burden, median survival vs vehicle)” value ([3]; intracranial MDA-MB-231-BrM2, MTD, iv biweekly for 2 weeks) of the same molecule?
Answer: efficacious

Question: What about the antitumor efficacy ([4]; GCRC-2076, 0.25x and 0.5x MTD) of the same molecule?
Answer: more effective than paclitaxel

Question: And the median survival [4]?
Answer: 88 days

Question: What about the body weight loss [5] of the same molecule?
Answer: less than 10%

Question: And the “efficacy (tumor burden, median survival vs vehicle)” value ([5]; intracranial GCRC-1945, MTD, iv biweekly for 2 weeks)?
Answer: efficacious

Question: What about the “proportion that accumulates in the brain relative to plasma exposure” value ([6]; AUC ratio brain/plasma, single iv dose at MTD, NSG mice) of the same molecule?
Answer: 15%

Question: And the “accumulation in tumor tissue relative to plasma” value ([6]; AUC ratio tumor/plasma, single iv dose at MTD, NSG mice)?
Answer: 18 fold

Question: And the “maximum concentration (Cmax) ratio in tumor relative to plasma” value ([6]; single iv dose at MTD, NSG mice)?
Answer: 1.3

Question: And the “maximum tolerated dose (MTD)” value ([7]; nontumor bearing NSG mice, iv biweekly for 2 weeks)?
Answer: 10 mg/kg

Question: And the “effects on peripheral nerves” value ([8]; rat model of peripheral neuropathy, effective levels)?
Answer: no detrimental effects on peripheral nerves

Question: What about the “tumor free mice (bioimaging)” value ([9]; MDA-MB-231-LM2, 4.5 mg/kg, 5 months after treatment initiation) of the same molecule?
Answer: four of nine

Question: What about the median survival ([9]; MDA-MB-231-LM2, 4.5 mg/kg, vehicle 37 days) of the same molecule?
Answer: more than 150 days

Question: What about the antitumor effect [9] of the same molecule?
Answer: profound antitumor effect at all doses tested

Question: With `CC(=O)O[C@@]12CO[C@@H]1C[C@H](O)[C@@]1(C)C(=O)[C@H](O)C3=C(C)[C@@H](OC(=O)[C@H](O)[C@@H](NC(=O)OC(C)(C)C)c4ccccc4)C[C@@](O)([C@@H](OC(=O)c4ccccc4)[C@H]21)C3(C)C` [docetaxel, reference compound] as the molecule, how does the exposure in patients [10] read?
Answer: 4810 to 5200 ng·h/mL

Question: And the “loss in digital and caudal nerve conduction velocity” value ([8]; rat, docetaxel 10 mg/kg (lowest dose tested))?
Answer: 12–23%

Question: What about the antitumor effect [9] of the same molecule?
Answer: effective at only the 4 mg/kg dose

Question: What about the weight loss ([9]; MDA-MB-231-LM2 model, 4 mg/kg docetaxel (MED)) of the same molecule?
Answer: more than 10%

Question: With `CC(=O)O[C@H]1C(=O)[C@@]2(C)[C@H]([C@H](OC(=O)c3ccccc3)[C@]3(O)C[C@H](OC(=O)[C@H](O)[C@@H](NC(=O)c4ccccc4)c4ccccc4)C(C)=C1C3(C)C)[C@]1(OC(C)=O)CO[C@@H]1C[C@@H]2O` [paclitaxel, reference compound] as the molecule, how does the antitumor efficacy ([1]; GCRC-1945, 0.5x MTD) read?
Answer: equally effective

Question: What about the median survival [1] of the same molecule?
Answer: 53 days

Question: And the body weight loss [3]?
Answer: less than 10%

Question: And the antitumor efficacy ([4]; GCRC-2076, 0.25x MTD)?
Answer: not effective

Question: What about the median survival [4] of the same molecule?
Answer: 69 days

Question: And the body weight loss [5]?
Answer: less than 10%

Question: What about the half-life ([6]; female, NSG, mouse, tumor, iv, 40 mg/kg) of the same molecule?
Answer: 19.1 h

Question: And the MTD at 2 weeks ([7]; NSG, mouse, in vivo, iv)?
Answer: 40 mg/kg
